From ChEMBL document CHEMBL1135744, “Design, synthesis, and structure-activity relationship of 6-alkynylpyrimidines as potent adenosine kinase inhibitors” (J Med Chem, 2002)
The source made the active and inactive calls. The rule behind the calls is not given here.

Legend:
Adenosine kinase = Adenosine kinase (Rattus norvegicus, UniProt Q64640); assay: Evaluated in vitro for inhibitory activity against Adenosine kinase (AK)
Summary of the method: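 Rat brain cytosol was the adenosine kinase source. The mix held 64 mM Tris-HCl pH 7.5, 0.2 mM MgCl2, 1 mM ATP and 0.2 μM [U-14C]ADO or [2-3H]ADO, incubated 15 min at 23 °C. Aliquots were spotted onto DE-81 anion-exchange disks, washed in 2 mM ammonium formate, rinsed and dried. Bound radioactivity was counted by scintillation.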

IMR-32 [1] = assay: Evaluated in vitro for the inhibition of Adenosine (ADO) phosphorylation in intact cells.; assay type: functional, cell-based; conditions: Homo sapiens
Summary of the method: (§1)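 IMR-32 human neuroblastoma cells were preincubated 10 min with compound (10^-11 to 10^-4 M), then given [U-14C]ADO (added as a 2 μM solution) for 20 min. Buffer was aspirated and cells were snap-frozen in liquid nitrogen, then thawed 20 min at room temperature. Supernatant was spotted on DE-81 disks, washed and counted by scintillation.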

IMR-32 [2] = assay: Evaluated in vitro for the inhibition of Adenosine (ADO) phosphorylation in intact IMR-32 human neuroblastoma cells.; assay type: functional, cell-based; summary of the method: as §1
Rattus norvegicus [3] = assay: Antihyperalgesic effect in the carrageenan induced thermal hyperalgesia model uM/Kg; assay type: functional, organism-based
Rattus norvegicus [4] = assay: Nociceptive paw flinching in rats assessed 30 min following an intraplantar injection of 5% formalin into the right hind paw.; NA=not active uM/Kg; assay type: functional, organism-based
Summary of the method: (§2)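 Rats received an intraplantar injection of 5% formalin (50 μL) into the right hindpaw, and nociceptive flinching was scored 30 min afterward. Data are mean ± SEM, n = 6-8 per dose group.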

Rattus norvegicus [5] = species: Rattus norvegicus; assay: Nociceptive paw flinching in rats assessed 30 min following an intraplantar injection of 5% formalin into the right hind paw.; assay type: functional; conditions: 0.5 h; summary of the method: as §2
Rattus norvegicus [6] = species: Rattus norvegicus; assay: Antihyperalgesic effect in the carrageenan induced thermal hyperalgesia model; assay type: functional
Rattus norvegicus [7] = assay: Nociceptive paw flinching in rats assessed 30 min following an intraplantar injection of 5% formalin into the right hind paw; NA=not active uM/Kg; assay type: functional, organism-based; summary of the method: as §2

Sequence of Adenosine kinase (Q64640 whole entry): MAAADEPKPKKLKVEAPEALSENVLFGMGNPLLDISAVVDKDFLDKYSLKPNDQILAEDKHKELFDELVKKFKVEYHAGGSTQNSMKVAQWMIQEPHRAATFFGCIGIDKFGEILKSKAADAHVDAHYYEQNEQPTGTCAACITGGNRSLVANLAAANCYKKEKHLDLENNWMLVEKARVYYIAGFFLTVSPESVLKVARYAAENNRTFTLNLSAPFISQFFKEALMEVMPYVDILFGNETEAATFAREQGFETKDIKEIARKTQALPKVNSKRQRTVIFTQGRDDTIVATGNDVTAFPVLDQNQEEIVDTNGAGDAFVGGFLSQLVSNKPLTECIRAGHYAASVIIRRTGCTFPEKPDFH

Compound	IC50 (Adenosine kinase) [nM]	IC50 (IMR-32 [1]) [nM]	IC50 (IMR-32 [2]) [nM]	also measured
Nc1ncnc(C#Cc2ccc(N3CCOCC3)nc2)c1CCCc1cccc(Br)c1	3.5	580	–	–
Nc1ncnc(C#Cc2ccc(N3CCOCC3)nc2)c1CCCc1ccccc1Cl	2.5	188	–	–
Nc1ncnc(C#Cc2ccc(N3CCOCC3)nc2)c1Cc1cccc(Br)c1	22	–	1000	–
CN(Cc1cccc(Cl)c1)c1c(N)ncnc1C#Cc1ccc(N2CCOCC2)nc1	22	225	–	NA (Rattus norvegicus [3]): inactive; NA (Rattus norvegicus [4]): inactive
COc1ccc(CCCc2c(N)ncnc2C#Cc2ccc(N3CCOCC3)nc2)cc1	3.5	–	198	ED50 (Rattus norvegicus [5]): 20 µmol/kg; ED50 (Rattus norvegicus [6]): > 30 µmol/kg
CN(Cc1ccccc1)c1c(N)ncnc1C#Cc1ccc(N2CCOCC2)nc1	30	–	124	ED50 (Rattus norvegicus [5]): 10 µmol/kg; ED50 (Rattus norvegicus [6]): 10 µmol/kg
Nc1ncnc(C#Cc2ccc(N3CCOCC3)nc2)c1CCCCc1ccccc1	45	> 1000	–	–
CN(Cc1cccc(Br)c1)c1c(N)ncnc1C#Cc1ccc(N2CCOCC2)nc1	5	725	–	–
CN(Cc1ccccc1)Cc1c(N)ncnc1C#Cc1ccc(N2CCOCC2)nc1	2	–	118	ED50 (Rattus norvegicus [6]): 5 µmol/kg; NA (Rattus norvegicus [4]): inactive
Nc1ncnc(C#Cc2ccc(N3CCOCC3)nc2)c1CCCc1cccnc1	4	–	94	NA (Rattus norvegicus [4]): inactive
Nc1ncnc(C#Cc2ccc(N3CCOCC3)nc2)c1Cc1ccccc1	40	–	700	ED50 (Rattus norvegicus [5]): 30 µmol/kg
CN(Cc1ccccc1Cl)Cc1c(N)ncnc1C#Cc1ccc(N2CCOCC2)nc1	5	–	146	ED50 (Rattus norvegicus [5]): 30 µmol/kg; ED50 (Rattus norvegicus [6]): > 30 µmol/kg
Cc1ccccc1CN(C)c1c(N)ncnc1C#Cc1ccc(N2CCOCC2)nc1	6	–	94	NA (Rattus norvegicus [3]): inactive; NA (Rattus norvegicus [7]): inactive
Nc1ncnc(C#Cc2ccc(N3CCOCC3)nc2)c1CCCc1ccc(Br)cc1	2	565	–	–
CN(Cc1ccc(Br)cc1)c1c(N)ncnc1C#Cc1ccc(N2CCOCC2)nc1	90	515	–	–
CN(Cc1ccc2ccccc2c1)c1c(N)ncnc1C#Cc1ccc(N2CCOCC2)nc1	246	–	388	–
CN(Cc1ccccc1Cl)c1c(N)ncnc1C#Cc1ccc(N2CCOCC2)nc1	15	–	100	ED50 (Rattus norvegicus [5]): 10 µmol/kg; ED50 (Rattus norvegicus [6]): 3 µmol/kg
Nc1cc(C#Cc2ccc(N3CCOCC3)nc2)ncn1	120	–	> 1000	–
CN(Cc1ccc(Cl)cc1)c1c(N)ncnc1C#Cc1ccc(N2CCOCC2)nc1	106	360	–	–
Nc1ncnc(C#Cc2ccc(N3CCOCC3)nc2)c1CCCc1ccncc1	4	–	46	ED50 (Rattus norvegicus [6]): 46 µmol/kg; NA (Rattus norvegicus [4]): inactive
Nc1ncnc(C#Cc2ccc(N3CCOCC3)nc2)c1CN1CCc2ccccc2C1	40	–	1000	–
CN(Cc1ccc(Cl)c(Cl)c1)c1c(N)ncnc1C#Cc1ccc(N2CCOCC2)nc1	200	345	–	–
CN(c1cccc(Br)c1)c1c(N)ncnc1C#Cc1ccc(N2CCOCC2)nc1	28	–	280	–
Nc1ncnc(C#Cc2ccc(N3CCOCC3)nc2)c1CCCc1ccccc1	2.5	–	70	ED50 (Rattus norvegicus [5]): 8 µmol/kg; ED50 (Rattus norvegicus [6]): > 30 µmol/kg
CN(Cc1ccccc1C(F)(F)F)c1c(N)ncnc1C#Cc1ccc(N2CCOCC2)nc1	40	276	–	–
Nc1ncnc(C#Cc2ccc(N3CCOCC3)nc2)c1CCc1ccccc1	4.5	220	–	–
